Bioassay records (PubChem)
Pemphigus Ab inh – inhibitors of pemphigus antibody binding to human desmoglein-3; DSG3-coupled beads, scFv-anti-DSG3-GFP binding, flow cytometry; active compounds read low; binding (percent of control), % at 10 µM; 0.48% of 310,000 active;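 active = binding more than 3 SD below its plate's average and above zero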;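 note: hits lower antibody fragment binding to DSG3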
Arr AP2 block – inhibitors of human beta-arrestin and AP2 interaction; inhibition, % at 10 µM; AID 504490; FITC-arrestin peptide / GST-AP2 beads, flow cytometry; AP2 beta2 appendage carries R879A mutation; 0.31% of 340,000 active;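 active = inhibition above a set limit, near 3 SD of compounds lacking own fluorescence, cut at about 54% in these data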;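 note: plate controls were DMSO wells for no effect and 5 µM unlabelled arrestin peptide for full effect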
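System: GST-AP2 R879A glutathione beads; medium: PBS, Tween 20 0.05%, BSA 0.1%; reagent: fluorescein-tagged arrestin peptide at 50 nM final; schedule: pre-incubation 12 min, peptide binding 1 h, room temperature; detection: flow cytometry, FL1 (488/535 nm); read-out: inhibition as reduced fluorescein signal on beads, percent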
Efflux pump mplx – antifungal efflux pump inhibition, Nile Red retention; S. cerevisiae Candida pump triplex; inhibition, % at 10 µM; 0.44% of 330,000 active;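 active = plate passing quality check with inhibition over a set limit, or well fluorescence over plate mean plus 4 SD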;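 note: Nile Red retained in pooled yeast measured as flow cytometry median fluorescence; 0% = buffer negative control and 100% = Enniatin B positive control; higher means more Nile Red kept so more efflux inhibition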
Neddylation inh – cullin neddylation inhibition; inhibition, % at 25 µM; 0.58% of 360,000 active; P61081+Q13564; TR-FRET cullin neddylation, biochemical; in the data active = inhibition above about 36%
Target sequence (P61081 whole entry, looked up): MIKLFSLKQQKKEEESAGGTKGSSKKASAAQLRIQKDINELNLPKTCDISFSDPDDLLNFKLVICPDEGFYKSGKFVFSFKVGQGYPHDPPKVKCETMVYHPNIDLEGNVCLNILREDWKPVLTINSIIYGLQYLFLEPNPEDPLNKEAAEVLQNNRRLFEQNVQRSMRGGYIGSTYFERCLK
Target sequence (Q13564 whole entry, looked up): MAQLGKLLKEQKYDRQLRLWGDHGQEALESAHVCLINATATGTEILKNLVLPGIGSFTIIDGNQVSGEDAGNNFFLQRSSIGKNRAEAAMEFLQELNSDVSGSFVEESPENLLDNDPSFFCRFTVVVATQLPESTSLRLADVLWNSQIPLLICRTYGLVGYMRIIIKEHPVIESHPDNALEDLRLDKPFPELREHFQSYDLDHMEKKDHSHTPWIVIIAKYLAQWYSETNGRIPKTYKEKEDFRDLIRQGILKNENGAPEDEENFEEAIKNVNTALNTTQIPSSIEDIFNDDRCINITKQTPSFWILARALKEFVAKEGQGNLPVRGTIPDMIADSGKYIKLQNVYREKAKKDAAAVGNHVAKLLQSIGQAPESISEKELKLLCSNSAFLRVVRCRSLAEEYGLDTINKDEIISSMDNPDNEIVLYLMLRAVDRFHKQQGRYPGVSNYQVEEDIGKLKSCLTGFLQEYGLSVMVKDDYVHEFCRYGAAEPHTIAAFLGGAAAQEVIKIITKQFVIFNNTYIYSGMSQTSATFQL
Cmpd fluor yeast – compound fluorescence in yeast efflux pump counter-screen. S. cerevisiae AD/pABC3, flow cytometry. 4% of 1,700 active. AID 588517. fluorescence ratio to DMSO, % at 10 µM. shares compounds with Efflux pump mplx;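 active = fluorescence ratio to DMSO above its plate's cutoff, the plate mean ratio plus 5 SD, cut at about 210% in these data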;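 note: unstained yeast with no Nile Red so the signal is compound autofluorescence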
Mdr1 pump inh – blocks the Candida albicans Mdr1 efflux pump in yeast; 1% of 1,700 active; S. cerevisiae AD/CaMDR1, Nile Red efflux, flow cytometry; shares compounds with Efflux pump mplx; inhibition, % at 10 µM; in the data active = inhibition above about 26%;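 note: 0% = DMSO vehicle and 100% = reference inhibitor; higher means more Nile Red retained so more efflux inhibition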
Cdr2 pump inh – inhibitors of Candida albicans Cdr2 efflux pump; S. cerevisiae AD/CaCDR2, Nile Red retention, flow cytometry; 4% of 1,700 active; shares compounds with Efflux pump mplx; Nile Red retention ratio vs DMSO, % at 10 µM; in the data active = Nile Red retention ratio vs DMSO above about 190%;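 note: higher ratio means more blocking of Cdr2 efflux of the dye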
CaCdr1 efflux inh – inhibitors of Candida albicans Cdr1 efflux pump; shares compounds with Efflux pump mplx; S. cerevisiae AD/CaCDR1, Nile Red efflux, flow cytometry; inhibition, % at 10 µM; 1% of 1,700 active; AID 588522;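 active = inhibition above the screen-wide mean plus twice its standard deviation, cut at about 32% in these data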
* = called active by the depositor; i = inactive; x = no result given. Rows were chosen to be rich in hits. Some 1.7% of all compounds tested hit in one or more screens of this group.

SMILES	Pemphigus Ab inh	Arr AP2 block	Efflux pump mplx	Neddylation inh	Cmpd fluor yeast	Mdr1 pump inh	Cdr2 pump inh	CaCdr1 efflux inh
COc1ccc(-n2c(Cc3cccn3C)nnc2SCC(=O)Nc2ccccc2F)cc1	103	-2	0	6	85	0	91	0
COc1ccc(N2C(=O)CC(NNC(=O)c3ccco3)C2=O)cc1 (centres undefined)	116	-14	2.1*	14	105	0	110	0
CC(=O)NC1=NC(=O)/C(=C/c2cc(C)n(-c3ccc(NC(C)=O)cc3)c2C)S1	107	-1	1.4*	-6	120	0	97	2
O=C1/C(=C/c2cccs2)SC(=S)N1NS(=O)(=O)c1ccccc1	98	-6	0	-11	80	0	81	0
O=C(O)c1ccc(N/N=C/c2ccc(-c3cccc(Cl)c3)o2)cc1	99	-1	0	x	x	x	x	x
O=C(Cn1cncn1)N/N=C/c1ccc(Cl)cc1	104	0	9.7*	-3	95	0	91	0
COc1ccc(NC(=O)Cn2cc(S(=O)(=O)Cc3ccccc3)c3ccccc32)c(OC)c1	89	2	9.6*	-5	105	0	99	0
COc1ccc(S(=O)(=O)N2CCOCC2)cc1NC(=O)CCc1c[nH]c2ccccc12	120	-6	0	4	x	x	x	x
CC(C)NC(=O)C(=O)NNC(=O)C12CC3CC(CC(C3)C1)C2	103	1	2.1*	2	111	0	116	0
CC(=O)Nc1ccc(NC(=O)c2cc(=O)c3ccccc3o2)cc1	89	-7	0	-38	x	x	x	x
O=C1/C(=C\c2ccc(O)cc2)SC(=S)N1/N=C/c1ccc(O)cc1	83	2	0	6	97	0	106	0
CC(=O)N1CCN(c2ccc(NC(=S)NC(=O)c3ccccc3)cc2)CC1	101	5	5.8*	1	109	0	100	0
Cc1ccc(-n2ncc3c2CCCC3NC(=O)CCCN2CCCCC2=O)cc1C (centres undefined)	107	-19	0	-3	x	x	x	x
COc1ccccc1NC(=O)NC1(C)CCS(=O)(=O)C1 (centres undefined)	117	23	x	-3	x	x	x	x
Cn1cc(Br)c(C(=O)Nc2sc3c(c2C#N)CCC3)n1	106	-6	0	x	106	0	112	0
Cc1ccc([C@@H]2[C@@H]3C(=O)N(C)C(=O)[C@@H]3[C@@H]3C(=O)Nc4ccccc4C(=O)N23)cc1	107	8	0.6*	5	95	0	97	0
C[C@H](CO)N1C[C@H](C)[C@@H](CN(C)S(=O)(=O)c2cccs2)Oc2c(NC(=O)Nc3ccc4c(c3)OCO4)cccc2C1=O	224	-8	0	-14	102	0	116	0
COc1cccc(C(=O)O/N=C(\N)c2ccncc2)c1OC	88	16	13*	-2	98	0	107	0
O=C(c1sc2ccccc2c1Cl)N1CCN(c2ccccc2F)CC1	103	-2	21*	-53	99	0	112	0
O=C1CCCC2=C1C(Cc1ccccc1)C1=C(CCCC1=O)O2	97	-6	0	-1	x	x	x	x
O=C(Cc1c2ccccc2nc2ccccc12)c1ccccc1	93	-3	15*	11	92	0	106	0
CCOC(=O)c1c(-c2ccccc2)csc1NC(=O)c1cc(-c2ccccc2OC)on1	94	7	0.7*	x	89	0	114	0
Cc1cc(NC(=O)CCC(=O)N(Cc2ccco2)C(C(=O)NC2CCCC2)c2ccccc2C)no1 (centres undefined)	91	-4	0	2	85	0	90	0
N#C/C(=C\c1ccco1)C(=O)Nc1cccc2ncccc12	101	-2	0	-20	95	0	105	0
COc1ccc(CC(=O)O/N=C(\N)c2ccc(C)cc2)cc1	111	5	0	-5	114	0	117	0
SMILES	Pemphigus Ab inh	Arr AP2 block	Efflux pump mplx	Neddylation inh	Cmpd fluor yeast	Mdr1 pump inh	Cdr2 pump inh	CaCdr1 efflux inh
O=C(O)c1cnn2c(-c3ccccc3)ccnc12	108	-14	0	21	x	x	x	x
Cn1ccc(C(=O)Nc2sc3c(c2C#N)CCC3)n1	97	18	0	-12	106	-1	97	0
NC(=S)NNC(=O)[C@@H]1CCCC[C@@H]1C(=O)O	105	2	15*	6	101	0	104	0
CCCS(=O)(=O)c1nc(S(=O)(=O)c2ccc(C)cc2)c(N2CCN(CC)CC2)s1	x	37	0	-8	x	x	x	x
COc1cc2c(cc1NC(=O)CSc1nnc(Cc3cccs3)n1Cc1ccco1)oc1ccccc12	102	-1	0	-10	91	0	93	0
CC(C)Cn1nc(C(=O)Nc2nnc(C3CC3)s2)c2ccccc2c1=O	98	0	0.9*	6	113	0	116	0
COc1ccc(CN2CCC[C@]3(N[C@H](c4ccc(C(F)(F)F)cc4)[C@@H]4C(=O)N(Cc5ccccc5)C(=O)[C@@H]43)C2=O)cc1	103	x	x	11	x	x	x	x
CC(C)(C)c1cc(NC(=O)COC(=O)c2nccnc2N)n(-c2ccccc2)n1	105	-2	0	x	x	x	x	x
O=C(O)C1Sc2[nH]c(=O)sc2C2c3cc(Br)ccc3OC(=O)C12 (centres undefined)	93	9	1.5*	8	90	0	102	0
COc1cc2c(cc1OC)CN(C(=S)Nc1ccc(C)cc1C)CC2	98	-27	1.1*	8	103	0	102	0
CCn1c(SCC(O)c2ccccc2)nnc1-c1ccccc1 (centres undefined)	x	2	0	7	x	x	x	x
CC(C)NC(=O)Nc1cccc2c1O[C@H](CN(C)S(=O)(=O)c1ccc(F)cc1)[C@@H](C)CN([C@H](C)CO)C2=O	107	7	0	9	112	0	106	0
CN1CCN(C(=O)c2ccccc2-c2ccccc2C(=O)O)CC1	92	19	6.7*	-1	102	0	78	0
O=C(NCC1CCCO1)c1ccc(Br)c(S(=O)(=O)N2CCOCC2)c1 (centres undefined)	98	34	24*	4	98	0	106	0
CCCCc1nnc2c(N(C)S(=O)(=O)c3ccc(C)cc3)nc3ccccc3n12	97	6	0.8*	-31	105	0	102	0
COc1cc(C(=O)NCc2nnc(SCC(=O)NC3CCCCC3)o2)cc(OC)c1OC	100	26	0	9	x	x	x	x
Cc1ccc(S(=O)(=O)N(CC(=O)Nc2cccc([N+](=O)[O-])c2)C(=O)N2CCN(C)CC2)cc1	102	3	x	-9	x	x	x	x
CCOC(=O)c1c(NC(=S)Nc2ccccc2)sc2c1CC(C)(C)SC2	94	4	0.5*	i	202	6	245*	4
CCOC(=O)C1=C(COC(=O)CNC(=O)c2ccc(C(C)(C)C)cc2)NC(=O)NC1C (centres undefined)	110	2	0	8	x	x	x	x
